PGC1a Ac signal – compounds raising PGC1a acetylation signal, primary screen, PGC1a modulator project, cell-based, U2OS, AlphaScreen, signal-increasing mode | activation, % at 15.6 µM | AID 651723, 2012 | overnight | 350,000 compounds, 0.21% hits;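 active = every replicate reaching activation of at least 50%, whatever the mean replicate activation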;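 also: hits raise the AlphaScreen acetylation signal above neutral controls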
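detection = AlphaScreen lysate read | assay system = U2OS cells expressing flag-PGC1a plus GCN5 | input = 7000 cells/well | dosing = one concentration | times = compound overnight at 37 °C, each detection step 1 h RT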
* = called active by the depositor. The entries come from a sample that favours hits as a whole.

SMILES | PGC1a Ac signal
CSc1nn(-c2ccc(C(=O)OC(C(=O)NC(N)=O)C(C)C)cc2)c(=S)s1 (stereo not given) | -45
CC(N=C1NS(=O)(=O)c2ccccc21)C(=O)NCCCc1ccccc1 (stereo not given) | -47
On1onc2c3cc(-c4ccccc4)nc3ccc21 | 620*
Cc1occc1C(=O)N/N=C/C(Br)=C/c1ccccc1 | 164*
COc1ccc(CN(Cc2cc3ccc(C)cc3[nH]c2=O)Cc2nnnn2C2CCCC2)cc1 | -53
C[C@@H]1CCCCO[C@@H](CN(C)C)[C@@H](C)CN([C@H](C)CO)C(=O)c2cc(NS(=O)(=O)c3ccc(Cl)cc3)ccc2O1 | -45
COc1ccccc1-c1ccc(C2[C@@H]3CN(S(=O)(=O)c4ccc(C)cc4)C[C@H]2N3)cc1 (stereo not given in full) | 95*
CN(C[C@H]1N[C@@H](CO)[C@@H]1c1ccc(C2=CCCC2)cc1)C(=O)c1ccc(F)cc1 | -79
COCC(=O)N1C[C@@H](C)[C@@H](OC)CN(C)C(=O)c2ccc(NC(=O)c3cnccn3)cc2OC[C@@H]1C | -61
C[C@@H]1CN([C@H](C)CO)C(=O)Cc2cc(NC(=O)Nc3ccccc3)ccc2O[C@H]1CN(C)Cc1ccccc1 | -61
CC(C)CC#Cc1ccc([C@H]2[C@H](CO)N3C(=O)CN(C(=O)Nc4cc(F)ccc4F)C[C@@H]23)cc1 | -57
COc1ccc(C#Cc2ccc([C@@H]3[C@H](CO)N4CCCCN(C(=O)Nc5ccc(F)cc5)C[C@@H]34)cc2)cc1 | 71*
CC(=O)NC(=S)Nc1ccc(NC(=O)COc2ccc(Cl)cc2Cl)cc1 | 76*
CC(C)(C)OC(=O)NC(Cc1ccccc1)C(=O)NCCCC(=O)O (stereo not given) | -43
CCCN(CCC)CCNC(=O)c1cc2c(=O)n(CC)c3ccccc3c2s1 | -43
CCN(CC)C(=O)CSc1nnc(-c2cccnc2)n1Cc1ccccc1 | -45
CCOC(=O)C1=C(NC(=O)c2ccc(Br)o2)Nc2ccccc2N=C1 | -42
C/C=C/c1ccc2c(c1)O[C@H](CN(C)C(=O)C1CC1)[C@H](C)CN([C@@H](C)CO)S2(=O)=O | -47
CC1=C/C(=N\OS(=O)(=O)c2ccccc2)C(C)=CC1=O | -60
CC(=O)N1N=C(c2ccco2)CC1c1ccco1 (stereo not given) | -49
O=C(O)c1ccccc1C(=O)N1CCN(C(=O)c2ccccc2Cl)CC1 | -50
O=C(O)c1cc(O)c2c(c1)C(=O)c1cccc(O)c1C2=O | -67
O=S(=O)(c1ccccc1)c1ncc(C(F)(F)F)cc1Cl | 55*
Cc1ccc(-c2cc(C(=O)N3CCOCC3)c3ccccc3n2)o1 | -45
O=C1C=CCCN1S(=O)(=O)/C=C/c1ccccc1 | -59
SMILES | PGC1a Ac signal
O=C(C[C@@H]1C[C@@H]2c3cc(NC(=O)Nc4ccccc4F)ccc3O[C@@H]2[C@@H](CO)O1)NCc1ccc(Oc2ccccc2)cc1 | -84
Cn1nc(C(C)(C)C)cc1NC(=O)C1(C)CCN1C(=O)C1(c2ccccc2)CCCC1 (stereo not given) | -55
COc1cc(NC(=S)NN2CCOCC2)cc(OC)c1 | -61
O=C(Cc1ccc2c(c1)OCO2)NN=Cc1ccc([N+](=O)[O-])o1 | 137*
CCn1c(SCC(=O)Nc2ccc(OC)c(OC)c2)nnc1-c1cccs1 | -41
COc1cccc(C2c3[nH]c4ccccc4c3CCN2Cc2cnc(C)s2)c1OC (stereo not given) | 70*
Cn1c(CCN2CCCCC2)nc2cc(NS(=O)(=O)c3ccccc3)ccc21 | 64*
CC(NS(=O)(=O)c1ccccc1Cl)C1CC2CCC1C2 (stereo not given) | 102*
C[n+]1c2n(c3ccccc31)N=C(c1cc(C(C)(C)C)c(O)c(C(C)(C)C)c1)CS2 | 88*
CNC(=O)COC(=O)c1cc(-c2ccco2)nc2ccccc12 | -46
COC(=O)C1=C(N)OC2=C(C(=O)CC(C)(C)C2)C1c1cccs1 (stereo not given) | 57*
O=C(/C=C/c1ccccc1)CC(O)(c1ccccc1)C(F)(F)C(F)F (stereo not given) | -42
COc1cc(/C=N/NC(=O)c2ccncc2)ccc1OC(C)=O | -49
O=Nc1c(-c2c(O)[nH]c3cc(Br)ccc23)[nH]c2ccccc12 | 258*
C[C@H]1CCCCO[C@H](CN(C)Cc2ccncc2)[C@@H](C)CN([C@@H](C)CO)C(=O)c2cc(NS(=O)(=O)c3ccccc3)ccc2O1 | -73
CCCNC(=O)[C@H]1[C@H](CO)[C@H]2Cn3c(ccc(-c4ccccc4)c3=O)[C@H]2N1C(=O)C1CC1 | -41
CCOc1ccc(C(C)=O)cc1CSC(=N)N | -40
COC(C[C@H]1O[C@@H]1[C@H](O)[C@H](C)OCc1ccccc1)OC | -47
Cc1ccc(S(=O)(=O)/N=C2\C=C(Nc3ccc(O)cc3)C(=O)c3ccccc32)cc1 | -86
Cc1c(Cl)cccc1Nc1ncccc1C(=O)O | -56
CCn1c(CNc2ccc(C)cc2)nnc1SCC(N)=O | 76*
COc1cc(O)c(C(CC(=O)N2CCOCC2)c2ccc(N(C)C)cc2)c(OC)c1 (stereo not given) | -49
COC(=O)[C@@]1(Cc2ccccc2CN=[N+]=[N-])N=C(c2ccc(OCCCO)cc2)O[C@H]1c1ccccc1 | 66*
N#C[C@@H]1[C@H](c2ccccc2C2=CCCCC2)[C@H](CO)N1C(=O)Cc1ccncc1 | -45
CCOc1c(Br)cc(/C=C2/SC(=O)N(CC(=O)N3CCCC3)C2=O)cc1OC | 96*
SMILES | PGC1a Ac signal
COc1cc(CCC(=O)Nc2cc(C)cc(C)c2)cc(OC)c1OC | -45
CCN(C(=O)CN1CCN(c2ccccc2O)CC1)c1c(N)n(Cc2ccccc2)c(=O)[nH]c1=O | -50
COCCNC(=O)/C(C#N)=C/C=C/c1ccccc1[N+](=O)[O-] | 104*
C=CCn1cccc(/C=C/C(=O)c2ccc(C(C)(C)C)cc2)c1=S | -53
CCCC(=O)Nc1ccc(C(=O)N/N=C/c2cccnc2)cc1 | 69*
COC1=CC(=O)C=C(OC)C1=O | 107*
N#CC1=C(N)Oc2n[nH]c(-c3ccccc3)c2C1c1ccncc1 (stereo not given) | 55*
COc1cc(Cl)c(S(=O)(=O)N2CC(C)OC(C)C2)cc1Cl (stereo not given) | 89*
C[C@H]1CN([C@@H](C)CO)C(=O)c2cccc(NC(=O)Nc3ccc(C(F)(F)F)cc3)c2O[C@H]1CN(C)C(=O)Nc1cccc2ccccc12 | -47
O=[N+]([O-])c1ccc(N2CCN(CC3CCCCC3)CC2)cc1 | 63*
O=C1C=CCCN1C(=O)/C=C/c1cccc(C(F)(F)F)c1 | -78
CCCCC(C(=O)O)C(C)CC(=O)Nc1nncs1 (stereo not given) | -45
O=C(c1ccc(Cl)cc1)C(Cn1cncn1)C(Sc1ccccc1)c1ccccc1 (stereo not given) | -61
CCCCCC(=O)N/N=C/c1ccc([N+](=O)[O-])o1 | 105*
Cc1ccc(S(=O)(=O)NC2=NCCCCC2)cc1 | -46
CC1CCCN(Cc2c(O)ccc3c(=O)c(-c4nc5ccccc5s4)c(N)oc23)C1 (stereo not given) | 62*

Source: PubChem
